From ChEMBL document CHEMBL1147827, “A pyrimidine-pyrazolone nucleoside chimera with potent in vitro anti-orthopoxvirus activity” (Bioorg Med Chem Lett, 2006)

How the values were obtained:
HFF = assay: Cytotoxicity against human HFF cells by neutral red uptake; type: functional
Procedure, shortened: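 Uninfected HFF cells in 96-well plates were exposed to various drug concentrations for 7 days, then stained with neutral red.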

Cowpox virus [1] = assay: Antiviral activity against Cowpox virus Brighton in HFF cells assessed as reduction in cytopathogenicity; type: functional, organism-based
Vaccinia virus = assay: Antiviral activity against Vaccinia virus Copenhagen in HFF cells assessed as reduction in plaque formation; type: functional, organism-based; details: Orthopoxvirus vaccinia
Cowpox virus [2] = assay: Antiviral activity against Cowpox virus Brighton in HFF cells assessed as reduction in plaque formation; type: functional, organism-based

Row | SMILES | CC50 (HFF) | EC50 (Cowpox virus [1]) | EC50 (Vaccinia virus) | EC50 (Cowpox virus [2])
1 | CC(=O)OC[C@H]1O[C@@H](n2cc(/C=C3\C(=O)N(c4ccccc4)N=C3C)c(=O)[nH]c2=O)C[C@@H]1OC(C)=O | > 252 µM | 33.7 µM | 56 µM | 48 µM
2 | Nc1ccn(C[C@@H](CO)OCP(=O)(O)O)c(=O)n1 [CIDOFOVIR] | > 317 µM | 7.1 µM | 20 µM | –
